The subject of one test is MOLM-13. The test can be described thus: Antiproliferative activity against human MOLM13 cells expressing wild type p53 assessed as cell growth inhibition after 4 days by WST-8 assay. The class given is functional, cell-based. Conditions: MOLM-13, 96 h. The procedure, abridged:
(§1)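 Leukemia cells seeded at 10000–20000 cells/well, breast cancer lines at 5000–10000 cells/well. Serially diluted compound added, then 4 days at 37 °C, 5% CO2. Growth read with WST-8 reagent after at least 1 h, absorbance at 450 nm. RS4;11, MOLM-13 and breast lines were grown in RPMI 1640; MV-4-11 and HL-60 in IMDM; all with 10% FBS. Mean ± SE, at least three independent experiments.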

Test [1] addresses T1, Eukaryotic peptide chain release factor GTP-binding subunit ERF3A (Homo sapiens, UniProt P15170). The test can be described thus: Induction of GSPT1 degradation in human MDA-MB-468 cells transfected with CRBN siRNA LQ-021086-10-0002 assessed as decrease in GSPT1 protein level at 0.1 uM after 2 to 24 hrs by Western blot analysis. Format: cell-based. Summed up: (§2)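 MDA-MB-231 or MDA-MB-468 cells transfected 2 days with CRBN siRNA (Lipofectamine RNAiMAX; non-targeting siRNA as control), then exposed to 0.1 μM for 2 h or 24 h. Cell culture was RPMI 1640 with 10% FBS at 37 °C, 5% CO2. GSPT1 and cereblon protein were probed by Western blot.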

For test [2], the target named is Protein cereblon/Eukaryotic peptide chain release factor GTP-binding subunit ERF3A (Homo sapiens) (UniProt Q96SW2+P15170). The test can be described thus: Inhibition of cereblon binding with GSPT1 in human MDA-MB-231 cells assessed as decrease in GSPT1 degradation at 0.1 uM after 2 hrs in presence of 30 uM lenalidomide by Western blot analysis. The class given is cell-based. The procedure, abridged: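 MDA-MB-231 or MDA-MB-468 cells were treated 2 h with or without 30 μM lenalidomide to block cereblon binding. GSPT1 protein level was then assessed by Western blotting.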

Test [3] deals with T2, Protein cereblon/Eukaryotic peptide chain release factor GTP-binding subunit ERF3A/DNA damage-binding protein 1/Cullin-4A (Homo sapiens) (UniProt Q96SW2+Q16531+Q13619+P15170). Nature of the test: Protac activity at GSPT1/CUL4/DDB1/CRBN in human RS4:11 cells expressing wild type p53 assessed as decrease in GSPT1 protein level after 2 hrs by Western blot analysis. The class given is cell-based. The procedure, abridged: (§3)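 RS4;11 (wild-type p53) or RS4;11/IRMI-2 (MDM2 inhibitor-resistant derivative, mutant p53) cells kept in RPMI 1640 with 10% FBS at 37 °C, 5% CO₂. 2×10^6 cells/well treated at the indicated concentrations and times, then lysed in ice-cold lysis buffer with protease inhibitor. GSPT1 detected by Western blot with a specific antibody.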
Background: Immunoblotting shows a protein as a band on a membrane.

Test [4] addresses Cellular tumor antigen p53 (Homo sapiens) (UniProt P04637). The test can be described thus: Activation of p53 in human RS4:11 cells assessed as increase in MDM2 mRNA expression at 3 nM after 1 to 2 hrs by qRT-PCR analysis. The class given is cell-based. The procedure, abridged:
(§4)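 RS4;11 cells (RPMI 1640, 10% FBS, 37 °C, 5% CO2) treated with 3 nM or 10 nM compound; total RNA extracted and mRNA of p53 targets MDM2, CDKN1A, PUMA and BAX quantified by qRT-PCR. Mean ± standard error from at least three independent experiments.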
For orientation: In qPCR the cycle at which signal appears reflects the starting amount.

Test [5] deals with T3, E3 ubiquitin-protein ligase Mdm2 (Homo sapiens, UniProt Q00987). The test can be described thus: Induction of MDM2 degradation in human RS4:11 cells assessed as upregulation of p53 at 1 to 30 nM after 1 hr by Western blot analysis. The class given is cell-based. The procedure, abridged:
(§5)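 Western blots of MDM2 and p53 protein were run on RS4;11 cells (wild-type p53) in RPMI 1640 with 10% FBS. 2×10^6 cells/well were treated at the indicated concentrations for 1 h or 2 h. Lysis was in ice-cold buffer with protease inhibitor, followed by probing with specific antibodies.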

Test [6] concerns the target T3, E3 ubiquitin-protein ligase Mdm2. The test can be described thus: Induction of MDM2 degradation in human RS4:11 cells assessed as upregulation of p53 at 1 to 30 nM after 2 hrs by Western blot analysis. Format: cell-based. The procedure, abridged:
as §5

The subject of a further test is MV4-11. The test can be described thus: Antiproliferative activity against human MV4-11 cells expressing wild type p53 assessed as cell growth inhibition after 4 days by WST-8 assay. Format: functional, cell-based. Particulars: MV4-11, 96 h. The procedure, abridged:
as §1
On the technique in general: Tetrazolium assays rely on reduction of a dye to a coloured formazan, in cell work by metabolically active cells.

For another test, the system named is RS4-11. The test can be described thus: Antiproliferative activity against human RS4:11 cells expressing wild type p53 assessed as cell growth inhibition without interaction with cereblon after 4 days by WST-8 assay. Conditions: RS4-11, 96 h. The class given is functional, cell-based. Summed up: as §1
Test [7] relates to MDA-MB-468. Nature of the test: Antiproliferative activity against human MDA-MB-468 cells transfected with CRBN siRNA LQ-021086-11-0002 assessed as cell growth inhibition after 4 days by WST-8 assay. Particulars: MDA-MB-468, 96 h. The class given is functional, cell-based. The procedure, abridged:
(§6)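 MDA-MB-231 or MDA-MB-468 cells transfected for 2 days using Lipofectamine RNAiMAX with MDM2 siRNA, one of two CRBN siRNAs, or non-targeting control siRNA. Compound then added and growth read by WST-8 at 450 nm.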

Test [8] addresses Cellular tumor antigen p53 (Homo sapiens) (UniProt P04637). The test can be described thus: Activation of p53 in human RS4:11 cells assessed as increase in PUMA mRNA expression at 3 nM after 1 to 2 hrs by qRT-PCR analysis. The class given is cell-based. The procedure, abridged:
as §4

The subject of test [9] is MDA-MB-468. The test can be described thus: Antiproliferative activity against human MDA-MB-468 cells assessed as cell growth inhibition after 4 days in presence of control siRNA for 2 days followed by compound treatment by WST-8 assay. Format: functional, cell-based. Summed up:
as §6

Test [10] has as its target T2, Protein cereblon/Eukaryotic peptide chain release factor GTP-binding subunit ERF3A/DNA damage-binding protein 1/Cullin-4A (Homo sapiens). Nature of the test: Protac activity at GSPT1/CUL4/DDB1/CRBN in human RS4:11 cells expressing wild type p53 assessed as decrease in GSPT1 protein level at 10 nM by Western blot analysis. Particulars: TDE = time-dependent effect. Format: cell-based. Summed up: as §3

Test [11] can be described thus: Antiproliferative activity against human RS4:11/IRMI-2 cells harboring p53 hotspot mutation Y236H/R249G assessed as MDM2-independent cell growth inhibition after 4 days by WST-8 assay. The class given is functional, cell-based. Conditions: RS4-11, 96 h. The procedure, abridged: as §1
The test system of test [12] is MDA-MB-468. The test can be described thus: Antiproliferative activity against human MDA-MB-468 cells transfected with MDM2 siRNA assessed as cell growth inhibition after 4 days by WST-8 assay. Conditions: MDA-MB-468, 96 h. The class given is functional, cell-based. The procedure, abridged:
as §6

Test [13] has as its target T1, Eukaryotic peptide chain release factor GTP-binding subunit ERF3A. The test can be described thus: Induction of GSPT1 degradation in human RS4:11 cells at 0.1 uM pretreated with proteasome inhibitor PR-171 followed by compound treatment after 2 hrs by Western blot analysis.
The target of test [14] is GSPT1/E3 ubiquitin-protein ligase Mdm2 (Homo sapiens) (UniProt Q00987+P15170). Nature of the test: Binding affinity to GSPT1/MDM2 in human MDA-MB-231 cells assessed as GSPT1 degradation at 0.1 to 1 uM after 2 hrs by Western blot analysis. Format: cell-based.
Test [15] addresses T1, Eukaryotic peptide chain release factor GTP-binding subunit ERF3A. Nature of the test: Induction of GSPT1 degradation in human MDA-MB-231 cells transfected with CRBN siRNA LQ-021086-11-0002 assessed as decrease in GSPT1 protein level at 0.1 uM after 2 to 24 hrs by Western blot analysis. Format: cell-based. The procedure, abridged:
as §2

In the next test the test system is HL-60. Nature of the test: Antiproliferative activity against human HL60 cells with lack of p53 assessed as cell growth inhibition after 4 days by WST-8 assay. The class given is functional, cell-based. Particulars: HL-60, 96 h. The procedure, abridged: as §1

The source made the active and inactive calls. The rule behind the calls is not given here.

Experimental findings from ChEMBL document CHEMBL4321819, “Simple Structural Modifications Converting a Bona fide MDM2 PROTAC Degrader into a Molecular Glue Molecule: A Cautionary Tale in the Design of PROTAC Degraders” (J Med Chem, 2019) are described below.

T1 sequence (P15170 whole entry): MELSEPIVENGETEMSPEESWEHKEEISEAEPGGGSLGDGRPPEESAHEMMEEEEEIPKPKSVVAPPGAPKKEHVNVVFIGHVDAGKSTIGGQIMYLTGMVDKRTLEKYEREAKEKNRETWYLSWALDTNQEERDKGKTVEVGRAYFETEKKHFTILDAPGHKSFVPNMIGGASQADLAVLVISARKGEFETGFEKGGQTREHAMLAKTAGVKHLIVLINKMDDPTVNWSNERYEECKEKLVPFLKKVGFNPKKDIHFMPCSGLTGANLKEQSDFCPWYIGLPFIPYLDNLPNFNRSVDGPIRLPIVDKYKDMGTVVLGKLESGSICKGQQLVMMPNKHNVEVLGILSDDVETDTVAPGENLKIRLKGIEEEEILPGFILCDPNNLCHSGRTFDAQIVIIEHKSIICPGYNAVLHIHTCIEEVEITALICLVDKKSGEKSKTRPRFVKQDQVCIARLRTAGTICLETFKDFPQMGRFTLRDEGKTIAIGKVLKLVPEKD
T2 sequence (P15170 whole entry, looked up): as the sequence (P15170 whole entry) above
T2 sequence (Q13619 whole entry, looked up): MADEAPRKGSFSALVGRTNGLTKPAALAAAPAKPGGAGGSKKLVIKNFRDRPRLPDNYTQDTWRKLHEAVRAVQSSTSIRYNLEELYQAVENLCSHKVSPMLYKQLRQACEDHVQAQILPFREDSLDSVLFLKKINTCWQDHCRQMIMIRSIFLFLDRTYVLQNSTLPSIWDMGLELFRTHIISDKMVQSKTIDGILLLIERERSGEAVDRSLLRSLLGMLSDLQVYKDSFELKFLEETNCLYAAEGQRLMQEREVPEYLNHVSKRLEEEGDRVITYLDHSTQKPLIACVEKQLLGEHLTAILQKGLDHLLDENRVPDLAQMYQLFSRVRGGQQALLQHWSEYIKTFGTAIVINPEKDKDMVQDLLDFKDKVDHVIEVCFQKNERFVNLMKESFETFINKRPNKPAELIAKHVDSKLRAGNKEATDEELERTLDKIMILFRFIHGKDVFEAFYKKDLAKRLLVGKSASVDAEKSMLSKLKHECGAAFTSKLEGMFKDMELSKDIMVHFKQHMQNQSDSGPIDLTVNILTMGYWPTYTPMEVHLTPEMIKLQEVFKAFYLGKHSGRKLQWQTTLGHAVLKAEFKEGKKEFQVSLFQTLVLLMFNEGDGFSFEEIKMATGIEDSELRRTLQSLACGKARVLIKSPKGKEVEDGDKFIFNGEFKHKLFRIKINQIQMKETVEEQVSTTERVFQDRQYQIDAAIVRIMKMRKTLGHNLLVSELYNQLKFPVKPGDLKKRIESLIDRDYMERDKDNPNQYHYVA
T2 sequence (Q16531 whole entry, looked up): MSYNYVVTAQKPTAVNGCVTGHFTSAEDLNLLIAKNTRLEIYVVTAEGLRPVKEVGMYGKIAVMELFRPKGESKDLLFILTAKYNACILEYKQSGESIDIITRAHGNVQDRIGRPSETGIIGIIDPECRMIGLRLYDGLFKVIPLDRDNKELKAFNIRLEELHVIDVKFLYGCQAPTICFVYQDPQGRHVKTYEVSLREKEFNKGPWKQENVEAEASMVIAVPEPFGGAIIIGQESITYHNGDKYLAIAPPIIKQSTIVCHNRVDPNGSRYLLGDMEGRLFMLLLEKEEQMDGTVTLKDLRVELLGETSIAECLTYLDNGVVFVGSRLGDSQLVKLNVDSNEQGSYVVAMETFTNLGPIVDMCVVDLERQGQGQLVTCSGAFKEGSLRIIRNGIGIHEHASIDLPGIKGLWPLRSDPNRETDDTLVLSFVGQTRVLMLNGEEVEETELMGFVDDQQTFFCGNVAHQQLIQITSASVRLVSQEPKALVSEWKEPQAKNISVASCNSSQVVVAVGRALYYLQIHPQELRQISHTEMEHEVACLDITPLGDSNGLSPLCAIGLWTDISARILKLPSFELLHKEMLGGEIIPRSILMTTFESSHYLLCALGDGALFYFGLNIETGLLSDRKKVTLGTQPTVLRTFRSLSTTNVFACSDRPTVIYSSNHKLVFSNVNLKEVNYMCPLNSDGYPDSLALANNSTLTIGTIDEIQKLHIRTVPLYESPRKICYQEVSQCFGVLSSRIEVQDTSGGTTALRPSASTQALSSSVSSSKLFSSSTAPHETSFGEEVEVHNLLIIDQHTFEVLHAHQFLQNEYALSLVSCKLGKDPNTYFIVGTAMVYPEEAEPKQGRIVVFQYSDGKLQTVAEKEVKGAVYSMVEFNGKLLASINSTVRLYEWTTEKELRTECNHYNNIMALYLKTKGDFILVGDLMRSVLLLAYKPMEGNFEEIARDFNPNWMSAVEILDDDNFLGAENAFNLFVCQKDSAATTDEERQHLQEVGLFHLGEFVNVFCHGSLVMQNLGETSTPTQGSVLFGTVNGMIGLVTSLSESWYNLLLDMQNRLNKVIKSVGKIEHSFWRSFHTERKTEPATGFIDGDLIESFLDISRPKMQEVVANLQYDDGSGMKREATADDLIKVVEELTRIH
T2 sequence (Q96SW2 whole entry, looked up): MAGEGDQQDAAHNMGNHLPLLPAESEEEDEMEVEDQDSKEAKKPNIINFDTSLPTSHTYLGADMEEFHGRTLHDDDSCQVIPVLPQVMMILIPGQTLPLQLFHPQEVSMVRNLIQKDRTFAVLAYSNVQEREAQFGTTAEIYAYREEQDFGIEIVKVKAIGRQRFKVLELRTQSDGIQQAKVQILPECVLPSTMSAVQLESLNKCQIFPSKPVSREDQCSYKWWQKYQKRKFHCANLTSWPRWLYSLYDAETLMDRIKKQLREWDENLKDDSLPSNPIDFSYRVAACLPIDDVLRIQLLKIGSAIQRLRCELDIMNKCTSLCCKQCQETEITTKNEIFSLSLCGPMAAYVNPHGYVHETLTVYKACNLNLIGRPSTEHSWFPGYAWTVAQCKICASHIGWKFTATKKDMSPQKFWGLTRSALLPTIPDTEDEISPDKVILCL
Chain of Cellular tumor antigen p53 (Homo sapiens) (P04637 whole entry, looked up): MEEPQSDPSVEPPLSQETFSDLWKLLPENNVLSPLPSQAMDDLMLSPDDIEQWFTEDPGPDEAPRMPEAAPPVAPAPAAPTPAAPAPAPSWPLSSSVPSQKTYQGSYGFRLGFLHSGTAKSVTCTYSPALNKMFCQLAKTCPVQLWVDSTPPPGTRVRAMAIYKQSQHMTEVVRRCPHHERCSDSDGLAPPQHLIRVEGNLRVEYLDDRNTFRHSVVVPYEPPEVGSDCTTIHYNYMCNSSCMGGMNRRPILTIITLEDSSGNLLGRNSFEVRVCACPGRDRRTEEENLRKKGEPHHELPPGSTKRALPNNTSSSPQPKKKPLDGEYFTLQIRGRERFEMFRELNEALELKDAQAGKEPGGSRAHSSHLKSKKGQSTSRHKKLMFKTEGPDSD
T3 sequence (Q00987 whole entry, looked up): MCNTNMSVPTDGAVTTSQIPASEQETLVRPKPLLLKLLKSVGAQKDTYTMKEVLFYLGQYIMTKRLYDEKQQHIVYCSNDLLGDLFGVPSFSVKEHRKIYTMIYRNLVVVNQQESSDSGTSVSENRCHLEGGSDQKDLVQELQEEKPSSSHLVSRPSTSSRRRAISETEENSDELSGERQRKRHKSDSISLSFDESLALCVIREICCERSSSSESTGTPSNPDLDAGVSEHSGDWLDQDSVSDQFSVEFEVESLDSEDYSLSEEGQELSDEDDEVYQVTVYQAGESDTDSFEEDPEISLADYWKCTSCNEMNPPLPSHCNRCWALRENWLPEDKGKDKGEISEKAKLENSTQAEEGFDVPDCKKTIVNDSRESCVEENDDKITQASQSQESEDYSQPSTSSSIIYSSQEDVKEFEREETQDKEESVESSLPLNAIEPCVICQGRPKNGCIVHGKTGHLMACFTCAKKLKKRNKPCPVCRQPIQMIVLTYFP
Chain of GSPT1/E3 ubiquitin-protein ligase Mdm2 (Homo sapiens) (P15170 whole entry, looked up): as the sequence (P15170 whole entry) above
Chain of GSPT1/E3 ubiquitin-protein ligase Mdm2 (Homo sapiens) (Q00987 whole entry, looked up): as the sequence (Q00987 whole entry, looked up) above
Chain of Protein cereblon/Eukaryotic peptide chain release factor GTP-binding subunit ERF3A (Homo sapiens) (P15170 whole entry, looked up): as the sequence (P15170 whole entry) above
Chain of Protein cereblon/Eukaryotic peptide chain release factor GTP-binding subunit ERF3A (Homo sapiens) (Q96SW2 whole entry, looked up): as the sequence (Q96SW2 whole entry, looked up) above

On to `O=C1CCC(N2Cc3c(CCCCCNC(=O)[C@@H]4NC5(CCCCC5)[C@@]5(C(=O)Nc6cc(Cl)ccc65)[C@H]4c4cccc(Cl)c4F)cccc3C2=O)C(=O)N1` (some centres undefined), for which the IC50 with MOLM-13 was 24.6 nM; in the test on MV4-11, 7.9 nM; in the test on RS4-11 it was 0.17 nM; in the test with MDA-MB-468 [7] it was more than 1000 nM; with MDA-MB-468 [9], 31.1 nM; in test [11], 2.6 nM. Besides, the IC50 came to 19.8 nM in the test on MDA-MB-468 [12] and 8.3 nM with HL-60. Further, the outcome in test [1], in test [4], in test [5], in test [6], in test [8] and in test [13] was inactive. For the same molecule, the outcome in [14] and in [15] was inactive. Further, the inhibition entry in test [2] is “Active”. The result in test [3] was Active. In addition, in test [10], the Activity entry was “Tde”.

As a reminder, the IC50 is the concentration at which inhibition is half-maximal.
